GSTO1 counter = GSTO1 inhibition, counter-screen for RBBP9 inhibitors | inhibition, % at 5.96 µM | P78417 | 300,000 compounds, 1.1% hits | recombinant GSTO1, activity-based probe fluorescence polarization | AID 1974;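 active = inhibition above the campaign mean inhibition plus 3 SD, cut at about 35% in these data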
JMJD2C inh = inhibitors of human GASC-1 (JMJD2C) demethylase | Q9H3R0 | 330,000 compounds, 0.069% hits | GST-JMJD2C(1-420) H3K9me3 demethylation, DELFIA europium | inhibition, % at 2.35 µM | AID 2099;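 active = more than half of a compound's replicate wells show inhibition beyond 50%, single wells judged on their own value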;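 note: signal counts dimethyl H3K9 product captured on neutravidin plate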
Target sequence (Q9H3R0 1-420 limits assumed): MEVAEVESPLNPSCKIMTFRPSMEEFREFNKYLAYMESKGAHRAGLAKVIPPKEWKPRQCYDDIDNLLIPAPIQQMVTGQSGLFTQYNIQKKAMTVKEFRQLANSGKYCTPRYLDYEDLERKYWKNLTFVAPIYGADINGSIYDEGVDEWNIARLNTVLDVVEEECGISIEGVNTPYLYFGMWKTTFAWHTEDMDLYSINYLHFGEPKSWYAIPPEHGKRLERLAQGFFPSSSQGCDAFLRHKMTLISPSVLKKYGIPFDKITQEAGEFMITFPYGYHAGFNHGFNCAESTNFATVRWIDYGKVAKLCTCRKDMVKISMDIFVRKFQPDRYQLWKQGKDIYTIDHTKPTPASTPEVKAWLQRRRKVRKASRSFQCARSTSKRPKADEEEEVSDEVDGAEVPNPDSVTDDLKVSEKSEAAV
PAD4 FP inh = inhibitors of human PAD4 | Q9UM07 | recombinant PAD4, RCA probe fluorescence polarization | inhibition, % at 6.36 µM | 330,000 compounds, 0.41% hits | AID 485272;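 active = percent inhibition above a cutoff equal to the mean of all tested compounds plus 3 SD, cut at about 15% in these data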
Apaf-1 inh = human Apaf-1 inhibition. 330,000 compounds, 0.71% hits. reconstituted apoptosome caspase-3 activity, DEVD-Rh110 fluorescence. inhibition, % at 20 µM. O14727; active = inhibition of at least 40% at 20 µM
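detection = Rh110 fluorescence intensity | test system = biochemical Apaf-1 apoptosome reconstitution | also added = cytochrome c and DEVD-Rh110 substrate | schedule = 30 min plus 50 min, RT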
UBC9 SUMO inh = blocks human SUMOylation mediated by UBC9 | HTRF SUMOylation assay, SAE1/SAE2 + UBC9, in vitro | 290,000 compounds, 0.36% hits | P63279 | inhibition, % at 35 µM; in the data active = inhibition above about 50%, passing the limit was not always enough
Target sequence (P63279 whole entry, looked up): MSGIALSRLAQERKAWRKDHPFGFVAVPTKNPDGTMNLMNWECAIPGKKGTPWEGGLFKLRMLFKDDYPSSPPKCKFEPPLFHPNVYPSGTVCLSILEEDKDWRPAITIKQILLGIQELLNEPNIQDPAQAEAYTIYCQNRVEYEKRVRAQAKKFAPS
TDP2 inh = blocks human TDP2 phosphodiesterase activity. recombinant TDP2, T5PNP hydrolysis, p-nitrophenol absorbance 415 nm. AID 720702. inhibition, % at 12.8 µM. 370,000 compounds, 0.34% hits;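 active = inhibition above the mean of all tested compounds plus 3 SD, set per campaign, cut at about 25% in these data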
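Test system: human TDP2 enzyme; Input: 120 nM TDP2 per well; Buffer or medium: Mg2+-containing Tris-HCl buffer, pH 7.5; Reagent: 5 mM T5PNP; Dosing: 12.8 µM single point, 1% DMSO; Incubation: reaction 2 h, 37 °C; Detection: p-Nitrophenol epi absorbance; Read-out: % inhibition relative to enzyme-containing and enzyme-free wells; Replicates: single well per compound.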
GSTO1 inh conf = GSTO1 (human) inhibition, confirmation; recombinant GSTO1, probe fluorescence polarization; shares compounds with GSTO1 counter; 2,400 compounds, 54% hits; inhibition, % at 5.96 µM;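 active = inhibition above the primary screen's cutoff, its mean inhibition plus 3 SD, cut at about 35% in these data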;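 note: loss of polarization as inhibitors block binding of rhodamine sulfonate ester activity probe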
PAD4 confirm = PAD4 (human) inhibition, confirmed. inhibition, % at 6.36 µM. recombinant PAD4, RCA probe fluorescence polarization. shares compounds with PAD4 FP inh. 1,200 compounds, 28% hits;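 active = mean inhibition across replicates above the hit cutoff set by the earlier primary screen, cut at about 15% in these data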;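 note: inhibitors block active-site labeling by the probe so polarization falls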
Apaf-1 inh conf = confirmation of Apaf-1 inhibitors | shares compounds with Apaf-1 inh | reconstituted apoptosome, caspase-3 DEVD-Rh110 fluorescence | inhibition, % at 20 µM | 1,800 compounds, 25% hits;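 active = mean inhibition of at least 40% at 20 µM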
Rh110 quench = counter-screen for Apaf-1 inhibitors: fluorescence interference | shares compounds with Apaf-1 inh | Rh110 fluorescence interference, quenched caspase reaction | activation (fluorescence interference), % at 20 µM | 1,800 tested, under 10 active;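 active = signal rise of 40% or more at 20 µM, treated as a fluorescence artifact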
Apaf1 inh interf = shows fluorescence interference in the Apaf-1 inhibitor assay format | shares compounds with Apaf-1 inh | fluorescence interference counterscreen, Apaf-1 assay format | IC50, µM | 460 tested, under 10 active | AID 588538; call rule not given here
TDP2 confirm = human TDP2 inhibition, confirmation. shares compounds with TDP2 inh. recombinant human TDP2, absorbance read-out. inhibition, % at 12.8 µM. 1,100 compounds, 22% hits; in the data active = inhibition above about 25%
Hits are given with their value; . = inactive; / = no result shown. The list is not random: actives were taken first. Their share in the collection is about 1.6%.

SMILES | GSTO1 counter | JMJD2C inh | PAD4 FP inh | Apaf-1 inh | UBC9 SUMO inh | TDP2 inh | PAD4 confirm | others
Cc1ccc(-c2cc(-c3nnc(SCC(=O)N4CCOCC4)n3N)[nH]n2)cc1 | / | / | / | / | / | . | /
Oc1cccc(C=NCc2ccccc2)c1O | 88.9 | . | 21.2 | 81.8 | . | . | . | GSTO1 inh conf=.;Apaf-1 inh conf=.;Rh110 quench=.
CC1CCN(c2ccc(/C=N\Nc3nncn3N)cc2[N+](=O)[O-])CC1 | . | . | 30 | / | . | 79 | . | TDP2 confirm=.
CCOc1ccc(N=C/C=C/c2ccccc2)c(O)c1 | 54.5 | . | 26.2 | . | . | . | .
Cc1[nH][nH]c(=O)c1C(c1ccc(-c2ccc(F)cc2)o1)c1c(C)[nH][nH]c1=O | 52 | . | 48 | 72 | . | 60 | . | Apaf-1 inh conf=.;Rh110 quench=.;TDP2 confirm=.
COC(=O)CCC(=O)OC1(C)C(=O)C2=CN(CC3CC3)C(c3ccc(OC)cc3)=CC2=C(Br)C1=O (stereo not drawn) | 50.5 | . | . | 66.3 | . | / | / | GSTO1 inh conf=35.6;Apaf-1 inh conf=63.6;Rh110 quench=.;Apaf1 inh interf=.
CCOc1cc(/C=N/Nc2nnc(C)n2N)ccc1O | 37 | . | 50 | . | . | 48 | . | TDP2 confirm=.
CC(C)(C)N(Cc1ccccc1)C(=O)c1cccs1 | . | . | . | . | . | . | /
COc1ccc(C=Nc2ccc3[nH]ncc3c2)c(O)c1 | . | . | . | . | . | . | /
O=[N+]([O-])c1ccccc1/C=C/C=Nn1c(-c2ccc(F)cc2)n[nH]c1=S | / | / | / | / | / | . | /
Cc1ccc(C(=O)NN2C(=O)/C(=C/c3cccn3C)SC2=S)cc1 | . | . | . | . | . | . | /
Cc1n[nH]c(=S)n(/N=C/c2cccs2)c1=O | . | . | 18.2 | . | . | . | .
O=C1NC2=C(CCc3ccccc32)C(c2ccccc2)N1 (stereo not drawn) | . | . | 27 | 91 | . | . | . | Apaf-1 inh conf=.;Rh110 quench=.
CC(=O)Nc1ccc2ccccc2c1 | . | . | . | . | . | / | /
Oc1c(C=NCc2ccccc2)sc2ccccc12 | . | . | . | . | . | . | /
COc1cccc2c1C(=O)c1c(O)c3c(c(O)c1C2=O)C[C@@](O)(C(=O)CO)C[C@@H]3O[C@H]1C[C@H](N)[C@H](O)[C@H](C)O1 | 45.2 | . | 58.3 | 57.7 | . | . | 68.3 | GSTO1 inh conf=.;Apaf-1 inh conf=60.9;Rh110 quench=.;Apaf1 inh interf=.
COc1cc(/C=N/Nc2nncn2/N=C/c2ccc(O)c(OC)c2)ccc1O | . | . | 43 | . | . | 67 | . | TDP2 confirm=.
CC(=O)C1=C(c2cccc([N+](=O)[O-])c2)N(C(C)=O)n2c(C)nnc2S1 | . | . | 19 | 44 | . | . | 23 | Apaf-1 inh conf=.;Rh110 quench=.
N#Cc1c(N2CCCC(O)C2)nc(N)c2c(N)nc3c(c12)CC(=O)N3C12CC3CC(CC(C3)C1)C2 (stereo not drawn) | 79.3 | . | . | 97.8 | 99.4 | . | / | GSTO1 inh conf=88.3;Apaf-1 inh conf=43.6;Rh110 quench=.;Apaf1 inh interf=.
CCOC(=O)CC[C@H]1CC[C@]2(CCCN(C(=O)c3ccno3)C2)O1 | / | / | / | / | / | . | /
O=C1C(SCCO)=C(SCCO)C(=O)c2ccccc21 | 86.6 | . | 68.1 | 96.9 | / | 77.6 | 38.8 | GSTO1 inh conf=84.1;Apaf-1 inh conf=96.2;Rh110 quench=.;Apaf1 inh interf=.
COc1cccc(-c2cc(C(F)(F)F)n3nc(N)nc3n2)c1 | . | . | . | . | . | . | /
CCCCOCCCNC(=O)C[C@H]1C[C@@]2(C(=O)OC)C(=C[C@H](C3CCCC3)O[C@@H]2C)N(Cc2cccc3ccccc23)C1=O | / | / | / | / | / | . | /
Cc1cccc(N/C=C/c2onc(C)c2[N+](=O)[O-])c1 | . | . | . | . | . | . | /
O=c1oc(Nc2ccccc2Cl)nc2ccccc12 | / | . | / | / | . | . | /
SMILES | GSTO1 counter | JMJD2C inh | PAD4 FP inh | Apaf-1 inh | UBC9 SUMO inh | TDP2 inh | PAD4 confirm | others
O=c1[nH]c(Nc2ccc(F)cc2)cc2ccccc12 | 66.7 | . | 43.2 | 95.1 | / | 76.8 | 16.6 | GSTO1 inh conf=43.6;Apaf-1 inh conf=91.5;Rh110 quench=.;Apaf1 inh interf=.;TDP2 confirm=64.9
COC(=O)[C@]12C[C@H](CC(=O)NCc3ccc(OC)c(OC)c3)C(=O)N(Cc3ccco3)C1=C[C@H](C(C)C)O[C@@H]2C1CC1 | / | / | / | / | / | . | /
CNc1ccccc1 | / | . | . | . | / | . | /
O=[N+]([O-])c1c(Nc2ccccn2)cc(Cl)c2nonc12 | . | . | 49 | 91 | 93 | 87 | . | Apaf-1 inh conf=.;Rh110 quench=.;TDP2 confirm=47
Cc1nonc1OC(C)CNc1ccc([N+](=O)[O-])cc1 (stereo not drawn) | . | . | 56.0 | . | . | . | .
O=C(CSc1nnc(COc2ccccc2)n1-c1ccccc1)Nc1ccc(S(=O)(=O)Nc2nccs2)cc1 | / | / | / | / | / | . | /
c1ccc(CN2CCN(c3ncnc4sccc34)CC2)cc1 | / | / | / | / | / | . | /
CC1=NN(c2ccc(Cl)c(C(=O)O)c2)C(=O)C1 | 72 | . | 36 | . | 90 | 44 | . | TDP2 confirm=.
COc1ccc(OC)c(S(=O)(=O)N2CCCCC2C(=O)N2CCN(CCO)CC2)c1 (stereo not drawn) | / | / | / | / | / | . | /
c1ccc(-c2ccc(-c3nccc4ccccc34)[nH]2)cc1 | / | / | / | / | . | / | /
COC(=O)CCC(=O)OC1(C)C(=O)C2=CN(C3CC3)C(c3ccc(OC)cc3)=CC2=C(Br)C1=O (stereo not drawn) | 63.0 | . | . | 61.3 | / | . | / | GSTO1 inh conf=.;Apaf-1 inh conf=55.5;Rh110 quench=.;Apaf1 inh interf=.
Oc1cccc(C=Nc2cccc3ccccc23)c1O | 88.1 | . | . | 74.0 | . | . | / | GSTO1 inh conf=.;Apaf-1 inh conf=.;Rh110 quench=.
Cc1ccc2c(c1)cc(CN(Cc1cccs1)C(=O)c1ccco1)c1nnnn12 | . | . | 29.7 | . | . | . | .
CCN(C(=O)c1c(C)cc(=O)oc1C)c1ccc2c(c1)OCO2 | . | . | . | . | . | . | /
CCN(CC)C(=O)CC[C@H]1CC[C@]2(CCCN(Cc3ccccn3)C2)O1 | / | / | / | / | / | . | /
N#Cc1c(N2CCOCC2)nc(N)c2c(N)nc3c(c12)CC(CCl)O3 (stereo not drawn) | . | . | . | . | . | . | /
O=C(CSc1nc2ccccc2n1Cc1ccccc1)NN=Cc1c[nH]c2ccccc12 | / | / | / | / | / | . | /
CC1CCCCC1N(C(=O)c1cc(C2CC2)on1)C1CCCCCC1 (stereo not drawn) | / | / | / | / | / | . | /
COC(=O)[C@]12C[C@H](CC(=O)NCCc3ccccc3OC)C(=O)N(CCc3ccc(OC)c(OC)c3)C1=C[C@H](COCc1ccccc1)O[C@@H]2C | / | / | / | / | / | . | /
O=c1[nH]c(Nc2ccccc2Cl)cc2ccccc12 | 39.9 | . | 28.3 | 98.1 | / | 71.4 | . | GSTO1 inh conf=.;Apaf-1 inh conf=79.0;Rh110 quench=.;Apaf1 inh interf=.;TDP2 confirm=42.6
CC(C)CNC(=O)OCc1cn(Cc2cc(F)ccc2F)nn1 | / | / | / | / | / | . | /
CSCCCNc1nc(C)nc2c1nnn2Cc1ccccc1 | / | / | / | / | / | . | /
Nn1c(SCc2ccccc2)nc2c(cnn2-c2ccccc2)c1=O | . | . | 18.4 | . | . | . | .

Screening results: PubChem, several laboratories
